Calls of active or inactive are those of the source. The calls are words filed in the database; no cut-off is given here.
Legend:
Rattus norvegicus [1] = assay: Toxicity in rat assessed as change in cardiac noradrenaline level at 1 mg/kg; assay type: organism-based, Heart; set-up: dose 1 mg/kg; conditions: in vivo
Method in brief: (§1)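 Rats were given single or repeated (5 days) administration, and cardiac noradrenaline levels were measured.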

Rattus norvegicus [2] = assay: Toxicity in rat assessed as change in cardiac noradrenaline level at 1 mg/kg for 5 days; assay type: organism-based, Heart; set-up: dose 1 mg/kg; conditions: in vivo, 120 h; method in brief: as §1
Rattus norvegicus [3] = species: Rattus norvegicus; assay: Toxicity in rat assessed as effect on contraction of nictitating membranes by preganglionic stimulation; assay type: organism-based, Nictitating membrane; conditions: in vivo
Rattus norvegicus [4] = assay: Hypotensive activity in po dosed spontaneously hypertensive Wistar-Okamoto rat assessed as dose required to cause 30 mmHg fall of blood pressure administered for 5 days; assay type: functional; conditions: 120 h, read-out: MED
Rattus norvegicus [5] = assay: Hypotensive activity in spontaneously hypertensive Wistar-Okamoto rat assessed as maximum change in mean blood pressure at 2.5 mg/kg, po relative to control; assay type: functional
Method in brief: (§2)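 Spontaneously hypertensive Wistar-Okamoto rats, five per dose, received compound orally, dissolved or suspended in 0.5% carboxymethylcellulose. Blood pressure was measured indirectly by tail cuff in restrained conscious rats before dosing and at 2, 4, 6, 8, 12 and 24 h. Maximum change was measured after a single administration and given as mean ± error.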

Rattus norvegicus [6] = assay: Hypotensive activity in spontaneously hypertensive Wistar-Okamoto rat assessed as maximum change in mean blood pressure at 0.5 mg/kg, po relative to control; assay type: functional; method in brief: as §2
Rattus norvegicus [7] = assay: Hypotensive activity in spontaneously hypertensive Wistar-Okamoto rat assessed as maximum change in mean blood pressure at 1 mg/kg, po relative to control; assay type: functional; method in brief: as §2
Rattus norvegicus [8] = assay: Hypotensive activity in spontaneously hypertensive Wistar-Okamoto rat assessed as time required for persistence of hypotensive effect at 2.5 mg/kg, po; assay type: functional
Method in brief: (§3)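 SHR (Wistar-Okamoto), five per dose, were given an oral dose in 0.5% carboxymethylcellulose. Indirect cuff pressure in restrained conscious rats was read before dosing and at 2, 4, 6, 8, 12 and 24 h. Duration (h) was scored while pressure remained 15 mmHg or more below the initial reading.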

Rattus norvegicus [9] = assay: Hypotensive activity in spontaneously hypertensive Wistar-Okamoto rat assessed as time required for persistence of hypotensive effect at 0.5 mg/kg, po; assay type: functional; method in brief: as §3
Rattus norvegicus [10] = assay: Hypotensive activity in spontaneously hypertensive Wistar-Okamoto rat assessed as time required for persistence of hypotensive effect at 1 mg/kg, po; assay type: functional; method in brief: as §3
Canis familiaris [11] = assay: Hypotensive activity in conscious renal hypertensive dog assessed as maximum change in mean blood pressure at 0.25 mg/kg, po measured for 8 hrs relative to control; assay type: functional, Canis lupus familiaris
Method in brief: (§4)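 Renal hypertensive dogs, conscious, dosed orally in soft gelatin capsules, three dogs per dose. Mean blood pressure was taken indirectly with an Arteriosonde, standing animals in a semi-insonorized room, just before dosing and then hourly for 8 h. Maximum change was measured after a single administration and given as mean ± error.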

Canis familiaris [12] = assay: Hypotensive activity in conscious renal hypertensive dog assessed as maximum change in mean blood pressure at 0.5 mg/kg, po measured for 8 hrs relative to control; assay type: functional, Canis lupus familiaris; method in brief: as §4
Canis familiaris [13] = assay: Hypotensive activity in conscious renal hypertensive dog assessed as maximum change in mean blood pressure at 1 mg/kg, po measured for 8 hrs relative to control; assay type: functional, Canis lupus familiaris; method in brief: as §4
Canis familiaris [14] = assay: Hypotensive activity in conscious renal hypertensive dog assessed as time required for persistence of hypotensive effect at 0.25 mg/kg, po measured for 8 hrs; assay type: functional, Canis lupus familiaris
Method in brief: (§5)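 Conscious renal hypertensive dogs received single oral doses in soft gelatin capsules, three per dose. Indirect standing blood pressure was read before dosing and hourly to 8 h. Duration (h) was the time the pressure stayed 15 mmHg or more below the initial value, which was taken as persistence of the hypotensive effect.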

Canis familiaris [15] = assay: Hypotensive activity in conscious renal hypertensive dog assessed as time required for persistence of hypotensive effect at 0.5 mg/kg, po measured for 8 hrs; assay type: functional, Canis lupus familiaris; method in brief: as §5
Canis familiaris [16] = assay: Hypotensive activity in conscious renal hypertensive dog assessed as time required for persistence of hypotensive effect at 1 mg/kg, po measured for 8 hrs; assay type: functional, Canis lupus familiaris; method in brief: as §5
Felis catus = species: Felis catus; assay: Hypotensive activity in decerebrated cat; assay type: functional, organism-based
Rattus norvegicus [17] = assay: Toxicity in rat assessed as change in cardiac noradrenaline level at 0.1 mg/kg; assay type: organism-based, Heart; set-up: dose 0.1 mg/kg; conditions: in vivo; method in brief: as §1
Rattus norvegicus [18] = assay: Toxicity in rat assessed as change in cardiac noradrenaline level at 0.1 mg/kg for 5 days; assay type: organism-based, Heart; set-up: dose 0.1 mg/kg; conditions: in vivo, 120 h; method in brief: as §1
[19] = Toxicity in po dosed mouse assessed as mortality after 7 days; conditions: in vivo
[20] = Toxicity in po dosed Sprague-Dawley rat assessed as mortality after 7 days; assay type: organism-based; conditions: in vivo
Rattus norvegicus [21] = assay: Hypotensive activity in spontaneously hypertensive Wistar-Okamoto rat assessed as maximum change in mean blood pressure at 0.1 mg/kg, po relative to control; assay type: functional; method in brief: as §2
Rattus norvegicus [22] = assay: Hypotensive activity in spontaneously hypertensive Wistar-Okamoto rat assessed as maximum change in mean blood pressure at 0.25 mg/kg, po relative to control; assay type: functional; method in brief: as §2
Rattus norvegicus [23] = assay: Hypotensive activity in spontaneously hypertensive Wistar-Okamoto rat assessed as time required for persistence of hypotensive effect at 0.1 mg/kg, po; assay type: functional; method in brief: as §3
Rattus norvegicus [24] = assay: Hypotensive activity in spontaneously hypertensive Wistar-Okamoto rat assessed as time required for persistence of hypotensive effect at 0.25 mg/kg, po; assay type: functional; method in brief: as §3
Canis familiaris [25] = assay: Hypotensive activity in conscious renal hypertensive dog assessed as maximum change in mean blood pressure at 2 mg/kg, po measured for 8 hrs relative to control; assay type: functional, Canis lupus familiaris; method in brief: as §4
Canis familiaris [26] = assay: Hypotensive activity in conscious renal hypertensive dog assessed as time required for persistence of hypotensive effect at 2 mg/kg, po measured for 8 hrs; assay type: functional, Canis lupus familiaris; method in brief: as §5
Rattus norvegicus [27] = assay: Hypotensive activity in po dosed spontaneously hypertensive Wistar-Okamoto rat relative to hydralazine; assay type: functional

SMILES: CC(N/C(=N\C#N)Nc1ccncc1)C(C)(C)C (stereo not given) [PINACIDIL ANHYDROUS]
- Activity (Rattus norvegicus [1]): Non-toxic
- Activity (Rattus norvegicus [2]): Non-toxic
- Activity (Rattus norvegicus [3]): Non-toxic
- minimal effective dose (Rattus norvegicus [4]): 0.5 mg/kg
- Activity (Rattus norvegicus [5]): -79 mmHg
- Activity (Rattus norvegicus [6]): -34 mmHg
- Activity (Rattus norvegicus [7]): -68 mmHg
- Time (Rattus norvegicus [8]): >12 h
- Time (Rattus norvegicus [9]): 8 h
- Time (Rattus norvegicus [10]): >12 h
- Activity (Canis familiaris [11]): -26 mmHg
- Activity (Canis familiaris [12]): -43 mmHg
- Activity (Canis familiaris [13]): -67 mmHg
- Time (Canis familiaris [14]): 4 h
- Time (Canis familiaris [15]): 6 h
- Time (Canis familiaris [16]): >8 h
- Activity (Felis catus): Active

SMILES: CCC(C)(C)NC(=NC#N)Nc1cccnc1
- Activity (Rattus norvegicus [17]): Non-toxic
- Activity (Rattus norvegicus [18]): Non-toxic
- Activity (Rattus norvegicus [3]): Non-toxic
- LD50 at 168 h [19]: > 1000 mg/kg
- LD50 at 168 h [20]: 14 mg/kg

SMILES: CC(=O)N(/C(=N\C#N)Nc1cccnc1)C(C)(C)C.O
- Activity (Rattus norvegicus [3]): Non-toxic
- LD50 at 168 h [19]: > 1000 mg/kg
- minimal effective dose (Rattus norvegicus [4]): 0.1 mg/kg
- LD50 at 168 h [20]: 615 mg/kg
- Activity (Rattus norvegicus [21]): -30 mmHg
- Activity (Rattus norvegicus [22]): -64 mmHg
- Activity (Rattus norvegicus [6]): -86 mmHg
- Time (Rattus norvegicus [23]): 4 h
- Time (Rattus norvegicus [24]): 4 h
- Time (Rattus norvegicus [9]): >8 h
- Activity (Canis familiaris [12]): -22 mmHg
- Activity (Canis familiaris [25]): -75 mmHg
- Time (Canis familiaris [15]): 2 h
- Time (Canis familiaris [26]): 8 h
- fold change (FC) (Rattus norvegicus [27]): 2
- Activity (Felis catus): Active

SMILES: CC(C)(N/C(=N\C#N)Nc1ccncc1)c1ccccc1
- LD50 at 168 h [19]: > 1000 mg/kg
- minimal effective dose (Rattus norvegicus [4]): > 50 mg/kg

— ChEMBL document CHEMBL3272224, “Synthesis and hypotensive activity of N-alkyl-N"-cyano-N'-pyridylguanidines” (J Med Chem, 1978)
